The source made the active and inactive calls. The calls are words filed in the database; no cut-off is given here.

The source of these data is ChEMBL document CHEMBL5252646, “Novel thienocycloalkylpyridazinones as useful scaffolds for acetylcholinesterase inhibition and serotonin 5-HT6 receptor interaction” (Bioorg Med Chem, 2023).

Test [1] concerns the target T1, 5-hydroxytryptamine receptor 7 (Homo sapiens, UniProt P34969). Put plainly: Displacement of [3H]SB269970 from human 5-HT7 receptor expressed in HEK cell membrane incubated for 60 mins by microplate beta scintillation counting analysis. The test is classed as cell membranes.
Test [2] has as its target T2, Acetylcholinesterase (Homo sapiens, UniProt P22303). Put plainly: Inhibition of human AChE using acetylthiocholine iodide as substrate preincubated with enzyme for 20 mins followed by substrate addition and measured for 5 mins by Ellman's spectrophotometric method.
Test [3] has as its target T3, 5-hydroxytryptamine receptor 1A (Homo sapiens) (UniProt P08908).
T3 sequence (whole entry): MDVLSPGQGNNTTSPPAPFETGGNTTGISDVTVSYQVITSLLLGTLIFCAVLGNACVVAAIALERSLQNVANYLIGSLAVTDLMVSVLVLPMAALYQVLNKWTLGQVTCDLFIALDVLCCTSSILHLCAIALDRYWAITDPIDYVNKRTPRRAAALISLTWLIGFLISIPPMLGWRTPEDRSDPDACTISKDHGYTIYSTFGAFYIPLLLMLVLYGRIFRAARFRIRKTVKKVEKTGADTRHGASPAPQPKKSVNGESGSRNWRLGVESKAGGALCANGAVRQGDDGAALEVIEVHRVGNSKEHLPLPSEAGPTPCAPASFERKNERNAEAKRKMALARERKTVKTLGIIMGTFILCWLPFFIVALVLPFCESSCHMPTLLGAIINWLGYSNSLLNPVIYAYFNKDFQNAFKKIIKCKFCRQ
The test can be described thus: Displacement of [3H]-8-OH-DPAT from human 5-HT1A receptor expressed in HEK cell membrane at 10 uM incubated for 120 mins by microplate beta scintillation counting analysis. The test is classed as cell membranes. The procedure, abridged:
(§1)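 Membranes from HEK cells expressing human 5-HT1A, 10 µg per well, with 1 nM [3H]-8-OH-DPAT, 120 min at 37 °C. Buffer 50 mM Tris-HCl, 5 mM MgSO4, pH 7.4. Nonspecific binding with 10 µM 5-HT. Filtered on PEI-treated GF/C and washed, then scintillation counted. Duplicates.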

In test [4] the target is T4, 5-hydroxytryptamine receptor 4 (Homo sapiens, UniProt Q13639). Put plainly: Antagonist activity at 5-HT4 receptor in human HeLa cells assessed as inhibition of intracellular calcium mobilization at 10 uM incubated for 2 hrs by FLIPR assay. The test is classed as cell-based. The procedure, abridged: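 HeLa cells stably expressing human 5-HT4, 20,000 per well, seeded the day before. Medium replaced with DMEM plus Calcium 6 dye, 2 h at 37 °C, then compounds and standard added. Intracellular calcium read by fluorescence (ex 480, em 540 nm) every second after a baseline. Duplicates.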
T4 sequence (Q13639 whole entry): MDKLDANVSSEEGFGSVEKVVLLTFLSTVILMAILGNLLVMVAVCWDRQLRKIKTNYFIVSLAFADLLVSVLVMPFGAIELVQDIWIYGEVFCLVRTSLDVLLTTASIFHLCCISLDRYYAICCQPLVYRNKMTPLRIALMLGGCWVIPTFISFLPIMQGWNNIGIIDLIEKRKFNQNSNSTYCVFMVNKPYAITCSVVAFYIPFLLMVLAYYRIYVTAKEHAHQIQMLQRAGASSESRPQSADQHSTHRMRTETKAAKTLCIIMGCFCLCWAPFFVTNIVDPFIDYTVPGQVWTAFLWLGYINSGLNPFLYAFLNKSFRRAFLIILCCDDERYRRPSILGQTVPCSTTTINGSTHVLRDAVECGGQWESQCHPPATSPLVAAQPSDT

Test [5] has as its target T5, 5-hydroxytryptamine receptor 6 (Homo sapiens, UniProt P50406). Put plainly: Displacement of [3H]-LSD from human 5-HT6 receptor expressed in HEK cell membrane incubated for 60 mins by microplate beta scintillation counting analysis. The test is classed as cell membranes. The procedure, abridged: (§2)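 Membranes from HEK cells expressing human 5-HT6, 5 µg per well, with 2 nM [3H]-LSD, 60 min at 37 °C. Buffer 50 mM Tris-HCl, 10 mM MgCl2, 0.5 mM EDTA, pH 7.4. Nonspecific binding with 100 µM 5-HT. Filtered on GF/C, scintillation counted.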

The target in test [6] is T6, Cholinesterase (Homo sapiens, UniProt P06276). Put plainly: Inhibition of human BChE using butyrylthiocholine iodide as substrate preincubated with enzyme for 20 mins followed by substrate addition and measured for 5 mins by Ellman's spectrophotometric method.
T6 sequence (P06276 whole entry): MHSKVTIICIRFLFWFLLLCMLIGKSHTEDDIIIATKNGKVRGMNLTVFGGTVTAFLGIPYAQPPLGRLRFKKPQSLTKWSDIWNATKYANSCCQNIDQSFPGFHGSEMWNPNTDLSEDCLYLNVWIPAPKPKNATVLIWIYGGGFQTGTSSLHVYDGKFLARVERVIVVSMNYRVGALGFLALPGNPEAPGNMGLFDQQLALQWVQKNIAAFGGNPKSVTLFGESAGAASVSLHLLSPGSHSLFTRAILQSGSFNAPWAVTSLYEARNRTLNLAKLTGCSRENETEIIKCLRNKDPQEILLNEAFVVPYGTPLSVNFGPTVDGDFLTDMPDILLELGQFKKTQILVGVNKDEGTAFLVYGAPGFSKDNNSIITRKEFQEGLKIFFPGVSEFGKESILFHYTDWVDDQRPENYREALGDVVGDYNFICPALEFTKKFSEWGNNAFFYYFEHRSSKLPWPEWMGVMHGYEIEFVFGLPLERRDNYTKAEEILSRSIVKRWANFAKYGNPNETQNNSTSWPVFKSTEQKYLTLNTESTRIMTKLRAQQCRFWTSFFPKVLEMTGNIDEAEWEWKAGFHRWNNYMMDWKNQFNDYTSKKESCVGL
Test [7] deals with T4, 5-hydroxytryptamine receptor 4. The test can be described thus: Antagonist activity at 5-HT4 receptor in human HeLa cells assessed as inhibition of intracellular calcium mobilization incubated for 2 hrs by FLIPR assay. The test is classed as cell-based. The procedure, abridged: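 HeLa cells stably expressing human 5-HT4, seeded the day before at 20,000 cells/well. Medium replaced with DMEM plus Calcium 6 dye, then 2 h at 37 °C. Compounds and standard added afterwards. Fluorescence from intracellular calcium mobilization (ex 480 nm, em 540 nm) recorded every second after a baseline was set. Run in duplicate.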

Test [8] deals with T7, 5-hydroxytryptamine receptor 1A (Homo sapiens, UniProt P08908).
T7 sequence (P08908 whole entry): T3 sequence (whole entry)
The test can be described thus: Displacement of [3H]-8-OH-DPAT from human 5-HT1A receptor expressed in HEK cell membrane incubated for 120 mins by microplate beta scintillation counting analysis. The test is classed as cell membranes. The procedure, abridged:
as §1

The target in test [9] is T6, Cholinesterase. Put plainly: Inhibition of human BChE using butyrylthiocholine iodide as substrate at 10 uM preincubated with enzyme for 20 mins followed by substrate addition and measured for 5 mins by Ellman's spectrophotometric method. The conditions noted are these: time 25.0 min.
In test [10] the target is T1, 5-hydroxytryptamine receptor 7. Put plainly: Displacement of [3H]SB269970 from human 5-HT7 receptor expressed in HEK cell membrane at 10 uM incubated for 60 mins by microplate beta scintillation counting analysis. The test is classed as cell membranes. The procedure, abridged:
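Membranes from HEK cells expressing human 5-HT7, 2 µg per well, with 2 nM [3H]-SB269970, 60 min at 37 °C. Buffer Tris-HCl 50 mM, 4 mM CaCl2, 1 mM ascorbic acid, 0.1 mM pargyline, pH 7.4. Nonspecific binding with 25 µM clozapine. Filtered, scintillation counted. Duplicates. Displacement as % at 10 µM.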

Test [11] concerns the target T5, 5-hydroxytryptamine receptor 6. Put plainly: Displacement of [3H]-LSD from human 5-HT6 receptor expressed in HEK cell membrane at 10 uM incubated for 60 mins by microplate beta scintillation counting analysis. The test is classed as cell membranes. The procedure, abridged: as §2
Test [12] has as its target T2, Acetylcholinesterase. The test can be described thus: Competitive inhibition of human AChE using acetylthiocholine iodide as substrate preincubated with enzyme for 20 mins followed by varing concentrations of substrate addition and measured for 5 mins by Lineweaver-Burk plot analysis. The procedure, abridged:
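Human AChE, Ellman spectrophotometric method in 96-well format, run in triplicate. Kinetics: six acetylthiocholine concentrations (0.033 to 0.2 mM) crossed with four inhibitor concentrations (0–300 nM). Analysed by the Michaelis-Menten approach; kinetic parameters from nonlinear regression.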

T1 sequence (P34969 whole entry): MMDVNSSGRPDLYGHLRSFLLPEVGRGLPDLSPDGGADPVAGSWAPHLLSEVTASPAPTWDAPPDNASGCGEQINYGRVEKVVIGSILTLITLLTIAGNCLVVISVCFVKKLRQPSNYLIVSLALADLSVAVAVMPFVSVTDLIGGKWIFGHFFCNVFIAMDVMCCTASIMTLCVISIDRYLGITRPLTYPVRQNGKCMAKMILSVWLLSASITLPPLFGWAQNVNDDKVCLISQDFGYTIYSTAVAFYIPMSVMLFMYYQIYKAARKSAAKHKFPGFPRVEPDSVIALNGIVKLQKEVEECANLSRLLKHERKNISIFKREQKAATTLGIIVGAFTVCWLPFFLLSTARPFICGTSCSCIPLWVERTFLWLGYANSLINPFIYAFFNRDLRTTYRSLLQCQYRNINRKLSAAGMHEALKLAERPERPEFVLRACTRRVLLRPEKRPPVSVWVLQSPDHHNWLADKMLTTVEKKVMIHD
T2 sequence (P22303 whole entry): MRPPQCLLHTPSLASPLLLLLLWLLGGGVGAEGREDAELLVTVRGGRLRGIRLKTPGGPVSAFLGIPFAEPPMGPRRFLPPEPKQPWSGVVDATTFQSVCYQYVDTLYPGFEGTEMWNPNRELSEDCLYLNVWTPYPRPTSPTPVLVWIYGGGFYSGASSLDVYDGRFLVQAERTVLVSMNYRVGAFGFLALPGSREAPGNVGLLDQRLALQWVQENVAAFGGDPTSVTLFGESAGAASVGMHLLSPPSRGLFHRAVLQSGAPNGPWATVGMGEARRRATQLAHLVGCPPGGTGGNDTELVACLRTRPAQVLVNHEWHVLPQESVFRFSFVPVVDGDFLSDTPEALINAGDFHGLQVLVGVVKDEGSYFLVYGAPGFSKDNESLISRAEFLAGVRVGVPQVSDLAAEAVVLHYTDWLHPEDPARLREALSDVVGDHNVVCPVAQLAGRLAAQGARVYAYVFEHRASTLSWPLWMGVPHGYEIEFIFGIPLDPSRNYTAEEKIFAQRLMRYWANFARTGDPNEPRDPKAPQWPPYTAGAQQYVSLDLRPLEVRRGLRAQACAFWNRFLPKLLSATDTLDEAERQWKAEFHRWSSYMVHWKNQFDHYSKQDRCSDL
T5 sequence (P50406 whole entry): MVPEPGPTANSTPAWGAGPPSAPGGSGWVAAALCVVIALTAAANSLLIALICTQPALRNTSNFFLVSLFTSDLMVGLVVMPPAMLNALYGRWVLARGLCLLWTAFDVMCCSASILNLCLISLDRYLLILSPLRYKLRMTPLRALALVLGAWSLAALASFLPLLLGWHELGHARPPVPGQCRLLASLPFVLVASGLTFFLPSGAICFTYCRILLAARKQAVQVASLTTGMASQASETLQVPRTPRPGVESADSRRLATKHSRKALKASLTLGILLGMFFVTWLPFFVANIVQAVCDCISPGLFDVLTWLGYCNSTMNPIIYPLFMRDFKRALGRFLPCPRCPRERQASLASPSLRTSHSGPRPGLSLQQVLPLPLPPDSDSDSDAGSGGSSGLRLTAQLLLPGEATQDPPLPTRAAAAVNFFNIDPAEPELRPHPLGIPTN

For the compound `O=C1CC2CCc3ccsc3C2=NN1CCCCCN1CCN(Cc2cccc3c2ccn3S(=O)(=O)c2ccccc2)CC1` (centres undefined), the Ki worked out at 1690 nM in test [1] and 63 nM in [5]. This compound came in with an IC50 against Acetylcholinesterase [2] of 4440 nM. The inhibition in [3] is 35%. Moreover, the inhibition result in test [4] is “inactive”.

For `O=C1CC2CCc3sccc3C2=NN1CCCCN1CCN(Cc2ccccc2)CC1` (centres undefined), the IC50 on Cholinesterase [6] is 3300 nM; at Acetylcholinesterase [2], 860 nM.

As for `Cn1cc(C(=O)OCC2CCN(CCNS(C)(=O)=O)CC2)c2ccccc21`, the Ki in test [7] turned out to be 1.4 nM.

`O=C1CC2Cc3ccsc3C2=NN1CCCCN1CCN(Cc2cccc3c2ccn3S(=O)(=O)c2ccccc2)CC1` (centres undefined): the Ki in test [8] was determined as 4610 nM; in test [1], 2020 nM; in [5] it was 193 nM. At Acetylcholinesterase [2], this compound came in with an IC50 of 3550 nM. In addition, in [4], the inhibition was 26%.

Take `CN(C)CCCCN1N=C2c3sccc3CCC2CC1=O` (centres undefined): the inhibition result on Cholinesterase [9] is “inactive”. The inhibition in test [10] came out at 24%; in test [11], 36%; in test [3], 37%. In addition, it took 6360 nM to reach half-maximal inhibition on Acetylcholinesterase [2] (IC50).

Compound `O=C1CC2CCc3ccsc3C2=NN1CCCCN1CCN(Cc2ccccc2)CC1` (centres undefined) had an inhibition at Cholinesterase [9] of 45%. In addition, the values for the Ki in [8], in [1] and in test [5] were 496 nM, 995 nM and 3300 nM, respectively. For the same compound, at Acetylcholinesterase [2], the IC50 came to 756 nM.

Turning to `O=C1CC2CCc3ccsc3C2=NN1CCN1CCN(Cc2ccccc2)CC1` (centres undefined), the values for the Ki (in [8]; in [5]; at Acetylcholinesterase [12]) were 1080 nM, 1670 nM and 123 nM, respectively. The IC50 against Cholinesterase [6] worked out at 5110 nM; on Acetylcholinesterase [2], 170 nM. This compound came in with an inhibition in [10] of 26%.

Regarding `O=C1CC2Cc3ccsc3C2=NN1CCCCCCN1CCN(Cc2cccc3c2ccn3S(=O)(=O)c2ccccc2)CC1` (centres undefined), the Ki in test [8] stood at 5160 nM; in test [5], 68 nM. The compound also yielded an inhibition in [10] of 39%. The compound further showed an IC50 against Acetylcholinesterase [2] of 9180 nM. The inhibition entry in test [4] is “inactive”.

In the case of `O=C1CC2CCc3ccsc3C2=NN1CCCCN1CCCCC1` (centres undefined), the inhibition on Cholinesterase [9] amounted to 9%; in [10], 18%; in [11], 30%. For the same compound, the Ki in [8] came out at 4300 nM. In addition, the IC50 against Acetylcholinesterase [2] is 2090 nM.

With `O=C1CC2Cc3ccsc3C2=NN1CCCCCCCN1CCN(Cc2cccc3c2ccn3S(=O)(=O)c2ccccc2)CC1` (centres undefined), the Ki in test [8] amounted to 6620 nM; in test [1] it was 3760 nM; in test [5], 80 nM. For the same compound, the IC50 against Acetylcholinesterase [2] worked out at 7180 nM. Besides, the inhibition result in test [4] was “inactive”.

As to `O=C1CC2CCc3ccsc3C2=NN1CCCCN1CCN(Cc2cccc3c2ccn3S(=O)(=O)c2ccccc2)CC1` (centres undefined), the Ki in [8] was 2840 nM; in test [1], 2010 nM; in test [5] it was 236 nM. This compound also registered an IC50 on Acetylcholinesterase [2] of 7610 nM. In test [4], the inhibition result was “inactive”.

As for `O=C1CC2CCc3ccsc3C2=NN1Cc1ccc(CN2CCN(Cc3ccccc3)CC2)cc1` (centres undefined), the values for the Ki in test [8], in [1] and in [5] were 786 nM, 2110 nM and 1260 nM, respectively. For the same compound, the IC50 amounted to 9700 nM against Cholinesterase [6] and 3650 nM at Acetylcholinesterase [2].

`CCN(CC)CCCCN1N=C2c3sccc3CCC2CC1=O` (centres undefined): on Cholinesterase [9], the inhibition result was “inactive”. In test [8], this compound returned a Ki of 8630 nM. For the same compound, the inhibition was determined as 10% in test [10] and 27% in test [11]. The compound also showed an IC50 against Acetylcholinesterase [2] of 2930 nM.

For `O=C1CC2CCc3ccsc3C2=NN1CCCCCCCN1CCN(Cc2cccc3c2ccn3S(=O)(=O)c2ccccc2)CC1` (centres undefined), the inhibition was found to be 43% in test [10] (filed as antagonist), 33% in [3] and 16% in test [4]. The compound further yielded an IC50 against Acetylcholinesterase [2] of 4560 nM. This compound also returned a Ki in test [5] of 87 nM.

Turning to `O=C1CC2CCc3ccsc3C2=NN1CCCCN1CCCC1` (centres undefined), the figures for the inhibition (on Cholinesterase [9]; in test [10]; in [11]) were 14%, 16% and 33%, respectively. Further, the Ki in [8] was found to be 3530 nM. This compound also gave an IC50 against Acetylcholinesterase [2] of 1160 nM.

With `O=C1CC2CCc3ccsc3C2=NN1CN1CCN(Cc2ccccc2)CC1` (centres undefined), the figures for the concentration for half-maximal inhibition (IC50) against Cholinesterase [6] and against Acetylcholinesterase [2] were 5580 nM and 13600 nM, respectively. Also, the inhibition worked out at 23% in [10], 28% in test [11] and 24% in test [3].

In the case of `O=C1CC2CCc3ccsc3C2=NN1CCCCCCN1CCN(Cc2cccc3c2ccn3S(=O)(=O)c2ccccc2)CC1` (centres undefined), the values for the inhibition in test [10], in test [3] and in test [4] were 33%, 23% and 12%, respectively. This compound yielded an IC50 on Acetylcholinesterase [2] of 9800 nM. Further, the affinity in test [5], expressed as Ki, was 102 nM.

Consider `O=C1CC2Cc3ccsc3C2=NN1CCCCN1CCN(Cc2ccccc2)CC1` (centres undefined), for which the inhibition against Cholinesterase [9] is 11%. For the same compound, the Ki worked out at 614 nM in test [8], 1000 nM in [1] and 3970 nM in [5]. At Acetylcholinesterase [2], this compound displayed an IC50 of 538 nM.

As to `O=C1CC2Cc3ccsc3C2=NN1CCCCCN1CCN(Cc2cccc3c2ccn3S(=O)(=O)c2ccccc2)CC1` (centres undefined), the Ki was 3580 nM in test [8], 1800 nM in test [1] and 8.4 nM in test [5]. Moreover, on Acetylcholinesterase [2], it took 6890 nM to reach half-maximal inhibition (IC50). In addition, in test [4], the inhibition entry is “inactive”.

Regarding `O=C1CC2CCCc3ccsc3C2=NN1CCCCN1CCN(Cc2ccccc2)CC1` (centres undefined), the Ki in test [8] was determined as 414 nM; in test [1], 976 nM; in test [5] it was 1430 nM. For the same compound, the IC50 at Cholinesterase [6] came to 4130 nM; against Acetylcholinesterase [2] it was 1230 nM.
